# Experimental data published in ChEMBL document CHEMBL4152188, “Design, synthesis and biological evaluation of C(4) substituted monobactams as antibacterial agents against multidrug-resistant Gram-negative bacteria” (Eur J Med Chem, 2018).
# Legend:
# Assay type in all cases: functional
# [1] = test system: Pseudomonas aeruginosa; assay: Antibacterial activity against IMP-4 producing Pseudomonas aeruginosa isolate 212886 after 18 hrs by CLSI broth microdilution method; settings: isolate 212886, 18 h
# [2] = test system: Pseudomonas aeruginosa; assay: Antibacterial activity against IMP-4 producing Pseudomonas aeruginosa isolate 209471 after 18 hrs by CLSI broth microdilution method; settings: isolate 209471, 18 h
# [3] = test system: Escherichia coli; assay: Selectivity index, ratio of MIC for against extended-spectrum beta-lactamase producing Escherichia coli isolate 209285 to MIC for extended-spectrum beta-lactamase producing Escherichia coli isolate 209285 in presence of BPL
# [4] = test system: Pseudomonas aeruginosa; assay: Antibacterial activity against IMP-4 producing Pseudomonas aeruginosa isolate 208247 after 18 hrs in presence of BPL by CLSI broth microdilution method; settings: isolate 208247, 18 h
# How it was run: (§1)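 CLSI broth microdilution against clinical isolates (ESBL E. coli, KPC-2 MDR K. pneumoniae, IMP-4 MDR P. aeruginosa; five per species). Iron limitation: Mueller-Hinton broth supplemented with 16 mg/liter 2,2'-bipyridyl to complex iron and induce iron uptake systems. Read-out: MIC.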
# [5] = test system: Pseudomonas aeruginosa; assay: Antibacterial activity against IMP-4 producing Pseudomonas aeruginosa isolate 207272 after 18 hrs by CLSI broth microdilution method; settings: isolate 207272, 18 h
# [6] = test system: Klebsiella pneumoniae; assay: Antibacterial activity against KPC-2 producing Klebsiella pneumoniae isolate 209632 after 18 hrs in presence of BPL by CLSI broth microdilution method; settings: isolate 209632, 18 h; how it was run: as §1
# [7] = test system: Pseudomonas aeruginosa; assay: Antibacterial activity against IMP-4 producing Pseudomonas aeruginosa isolate 207272 after 18 hrs in presence of BPL by CLSI broth microdilution method; settings: isolate 207272, 18 h; how it was run: as §1
# [8] = test system: Pseudomonas aeruginosa; assay: Selectivity index, ratio of MIC for against IMP-4 producing Pseudomonas aeruginosa isolate 208247 to MIC for against IMP-4 producing Pseudomonas aeruginosa isolate 208247 in presence of BPL
# [9] = test system: Klebsiella pneumoniae; assay: Antibacterial activity against KPC-2 producing Klebsiella pneumoniae isolate 212232 after 18 hrs in presence of BPL by CLSI broth microdilution method; settings: isolate 212232, 18 h; how it was run: as §1
# [10] = test system: Escherichia coli; assay: Antibacterial activity against extended-spectrum beta-lactamase producing Escherichia coli isolate 212648 after 18 hrs by CLSI broth microdilution method; settings: isolate 212648, 18 h
# [11] = test system: Escherichia coli; assay: Antibacterial activity against extended-spectrum beta-lactamase producing Escherichia coli isolate 106342 after 18 hrs in presence of BPL by CLSI broth microdilution method; settings: isolate 106342, 18 h; how it was run: as §1
# [12] = test system: Pseudomonas aeruginosa; assay: Antibacterial activity against IMP-4 producing Pseudomonas aeruginosa isolate 209471 after 18 hrs in presence of BPL by CLSI broth microdilution method; settings: isolate 209471, 18 h; how it was run: as §1
# [13] = test system: Klebsiella pneumoniae; assay: Antibacterial activity against KPC-2 producing Klebsiella pneumoniae isolate 212229 after 18 hrs in presence of BPL by CLSI broth microdilution method; settings: isolate 212229, 18 h; how it was run: as §1
# [14] = test system: Escherichia coli; assay: Antibacterial activity against extended-spectrum beta-lactamase producing Escherichia coli isolate 212648 after 18 hrs in presence of BPL by CLSI broth microdilution method; settings: isolate 212648, 18 h; how it was run: as §1
# [15] = test system: Klebsiella pneumoniae; assay: Antibacterial activity against KPC-2 producing Klebsiella pneumoniae isolate 209632 after 18 hrs by CLSI broth microdilution method; settings: isolate 209632, 18 h
# [16] = test system: Pseudomonas aeruginosa; assay: Antibacterial activity against IMP-4 producing Pseudomonas aeruginosa isolate 209321 after 18 hrs by CLSI broth microdilution method; settings: isolate 209321, 18 h
# [17] = test system: Pseudomonas aeruginosa; assay: Antibacterial activity against IMP-4 producing Pseudomonas aeruginosa isolate 212886 after 18 hrs in presence of BPL by CLSI broth microdilution method; settings: isolate 212886, 18 h; how it was run: as §1
# [18] = test system: Escherichia coli; assay: Selectivity index, ratio of MIC for against extended-spectrum beta-lactamase producing Escherichia coli isolate 106342 to MIC for extended-spectrum beta-lactamase producing Escherichia coli isolate 106342 in presence of BPL
# [19] = test system: Pseudomonas aeruginosa; assay: Antibacterial activity against IMP-4 producing Pseudomonas aeruginosa isolate 209321 after 18 hrs in presence of BPL by CLSI broth microdilution method; settings: isolate 209321, 18 h; how it was run: as §1
# [20] = test system: Klebsiella pneumoniae; assay: Selectivity index, ratio of MIC for against KPC-2 producing Klebsiella pneumoniae isolate 212232 to MIC for against KPC-2 producing Klebsiella pneumoniae isolate 212232 in presence of BPL
# [21] = test system: Klebsiella pneumoniae; assay: Antibacterial activity against KPC-2 producing Klebsiella pneumoniae isolate 212229 after 18 hrs by CLSI broth microdilution method; settings: isolate 212229, 18 h
# [22] = test system: Klebsiella pneumoniae; assay: Selectivity index, ratio of MIC for against KPC-2 producing Klebsiella pneumoniae isolate 212423 to MIC for against KPC-2 producing Klebsiella pneumoniae isolate 212423 in presence of BPL
# [23] = test system: Escherichia coli; assay: Selectivity index, ratio of MIC for against extended-spectrum beta-lactamase producing Escherichia coli isolate 212648 to MIC for extended-spectrum beta-lactamase producing Escherichia coli isolate 212648 in presence of BPL
# [24] = test system: Escherichia coli; assay: Antibacterial activity against extended-spectrum beta-lactamase producing Escherichia coli isolate 209285 after 18 hrs in presence of BPL by CLSI broth microdilution method; settings: isolate 209285, 18 h; how it was run: as §1
# [25] = test system: Klebsiella pneumoniae; assay: Antibacterial activity against KPC-2 producing Klebsiella pneumoniae isolate 209735 after 18 hrs by CLSI broth microdilution method; settings: isolate 209735, 18 h
# [26] = test system: Escherichia coli; assay: Selectivity index, ratio of MIC for against Escherichia coli isolate 210737 to MIC for Escherichia coli isolate 210737 in presence of BPL
# [27] = test system: Pseudomonas aeruginosa; assay: Selectivity index, ratio of MIC for against IMP-4 producing Pseudomonas aeruginosa isolate 207272 to MIC for against IMP-4 producing Pseudomonas aeruginosa isolate 207272 in presence of BPL
# [28] = test system: Escherichia coli; assay: Antibacterial activity against extended-spectrum beta-lactamase producing Escherichia coli isolate 209285 after 18 hrs by CLSI broth microdilution method; settings: isolate 209285, 18 h
# [29] = test system: Escherichia coli; assay: Antibacterial activity against extended-spectrum beta-lactamase producing Escherichia coli isolate 208687 after 18 hrs in presence of BPL by CLSI broth microdilution method; settings: isolate 208687, 18 h; how it was run: as §1
# [30] = test system: Klebsiella pneumoniae; assay: Selectivity index, ratio of MIC for against KPC-2 producing Klebsiella pneumoniae isolate 209632 to MIC for against KPC-2 producing Klebsiella pneumoniae isolate 209632 in presence of BPL
# [31] = test system: Klebsiella pneumoniae; assay: Selectivity index, ratio of MIC for against KPC-2 producing Klebsiella pneumoniae isolate 212229 to MIC for against KPC-2 producing Klebsiella pneumoniae isolate 212229 in presence of BPL
# [32] = test system: Klebsiella pneumoniae; assay: Antibacterial activity against KPC-2 producing Klebsiella pneumoniae isolate 209735 after 18 hrs in presence of BPL by CLSI broth microdilution method; settings: isolate 209735, 18 h; how it was run: as §1
# [33] = test system: Klebsiella pneumoniae; assay: Antibacterial activity against KPC-2 producing Klebsiella pneumoniae isolate 212423 after 18 hrs in presence of BPL by CLSI broth microdilution method; settings: isolate 212423, 18 h; how it was run: as §1
# [34] = test system: Klebsiella pneumoniae; assay: Selectivity index, ratio of MIC for against KPC-2 producing Klebsiella pneumoniae isolate 209735 to MIC for against KPC-2 producing Klebsiella pneumoniae isolate 209735 in presence of BPL
# [35] = test system: Escherichia coli; assay: Antibacterial activity against extended-spectrum beta-lactamase producing Escherichia coli isolate 106342 after 18 hrs by CLSI broth microdilution method; settings: isolate 106342, 18 h
# [36] = test system: Pseudomonas aeruginosa; assay: Selectivity index, ratio of MIC for against IMP-4 producing Pseudomonas aeruginosa isolate 209321 to MIC for against IMP-4 producing Pseudomonas aeruginosa isolate 209321 in presence of BPL
# [37] = test system: Klebsiella pneumoniae; assay: Antibacterial activity against KPC-2 producing Klebsiella pneumoniae isolate 212232 after 18 hrs by CLSI broth microdilution method; settings: isolate 212232, 18 h
# [38] = test system: Pseudomonas aeruginosa; assay: Selectivity index, ratio of MIC for against IMP-4 producing Pseudomonas aeruginosa isolate 209471 to MIC for against IMP-4 producing Pseudomonas aeruginosa isolate 209471 in presence of BPL
# [39] = test system: Escherichia coli; assay: Antibacterial activity against Escherichia coli isolate 210737 after 18 hrs in presence of BPL by CLSI broth microdilution method; settings: isolate 210737, 18 h; how it was run: as §1
# [40] = test system: Escherichia coli; assay: Selectivity index, ratio of MIC for against extended-spectrum beta-lactamase producing Escherichia coli isolate 208687 to MIC for extended-spectrum beta-lactamase producing Escherichia coli isolate 208687 in presence of BPL
# [41] = test system: Escherichia coli; assay: Antibacterial activity against extended-spectrum beta-lactamase producing Escherichia coli isolate 208687 after 18 hrs by CLSI broth microdilution method; settings: isolate 208687, 18 h
# [42] = test system: Escherichia coli; assay: Antibacterial activity against Escherichia coli isolate 210737 after 18 hrs by CLSI broth microdilution method; settings: isolate 210737, 18 h
# [43] = test system: Pseudomonas aeruginosa; assay: Antibacterial activity against IMP-4 producing Pseudomonas aeruginosa isolate 208247 after 18 hrs by CLSI broth microdilution method; settings: isolate 208247, 18 h
# [44] = test system: Pseudomonas aeruginosa; assay: Selectivity index, ratio of MIC for against IMP-4 producing Pseudomonas aeruginosa isolate 212886 to MIC for against IMP-4 producing Pseudomonas aeruginosa isolate 212886 in presence of BPL
# [45] = test system: Klebsiella pneumoniae; assay: Antibacterial activity against KPC-2 producing Klebsiella pneumoniae isolate 212423 after 18 hrs by CLSI broth microdilution method; settings: isolate 212423, 18 h
smiles,measurement,setting,value
CC(C)C(O/N=C(\C(=O)N[C@@H]1C(=O)N(S(=O)(=O)O)[C@@H]1COC(=O)CNC(=O)c1cc(=O)c(O)c[nH]1)c1csc(N)n1)c1cc(=O)c(O)cn1O (stereo not given in full),MIC,[1],> 64 µg/mL
same,MIC,[2],> 64 µg/mL
same,Selectivity Index,[3],2
same,MIC,[4],64 µg/mL
same,MIC,[5],64 µg/mL
same,MIC,[6],> 64 µg/mL
same,MIC,[7],64 µg/mL
same,Selectivity Index,[8],1
same,MIC,[9],16 µg/mL
same,MIC,[10],32 µg/mL
same,MIC,[11],16 µg/mL
same,MIC,[12],> 64 µg/mL
same,MIC,[13],> 64 µg/mL
same,MIC,[14],16 µg/mL
same,MIC,[15],> 64 µg/mL
same,MIC,[16],64 µg/mL
same,MIC,[17],> 64 µg/mL
same,Selectivity Index,[18],1
same,MIC,[19],32 µg/mL
same,Selectivity Index,[20],>4
same,MIC,[21],> 64 µg/mL
same,Selectivity Index,[22],4
same,Selectivity Index,[23],2
same,MIC,[24],16 µg/mL
same,MIC,[25],> 64 µg/mL
same,Selectivity Index,[26],2
same,Selectivity Index,[27],1
same,MIC,[28],32 µg/mL
same,MIC,[29],4 µg/mL
same,Selectivity Index,[30],4
same,Selectivity Index,[31],4
same,MIC,[32],> 64 µg/mL
same,MIC,[33],> 64 µg/mL
same,Selectivity Index,[34],4
same,MIC,[35],16 µg/mL
same,Selectivity Index,[36],2
same,MIC,[37],> 64 µg/mL
same,Selectivity Index,[38],1 - 2
same,MIC,[39],8 µg/mL
same,Selectivity Index,[40],8
same,MIC,[41],32 µg/mL
same,MIC,[42],16 µg/mL
same,MIC,[43],64 µg/mL
same,Selectivity Index,[44],1 - 2
same,MIC,[45],> 64 µg/mL
